Source: publication PMC5048114 (Iranian Journal of Basic Medical Sciences, 2016)
≈ marks a conversion by molar mass, not a printed value.

Legend:
[1] = DPPH free radical scavenging assay; conditions: 0.3 mM DPPH, 30 min at 37 °C, absorbance 515 nm
Outline: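 Test compound at four concentrations (µg/ml) in microplate wells, mixed with ethanolic DPPH. Blank is solvent alone with DPPH. Absorbance decrease is read after incubation. Run in triplicate and reported as the mean of three values.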

[2] = Ferric reducing antioxidant potential; conditions: 30 min incubation at 37 °C, absorbance 593 nm
Outline: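 FRAP reagent is 300 mM acetate buffer pH 3.6, 20 mM ferric chloride hexahydrate in water and 10 mM TPTZ in 40 mM HCl, combined 10:1:1 by volume (stock concentrations). Test compound at five concentrations (µg/ml) is added to the reagent in microplate wells, and absorbance is read after incubation. Run in triplicate.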

[3] = test system: glutamate-induced neurotoxicity; conditions: concentrations ranging from 0.1 to 10 µM; cited from earlier work

Row | SMILES | IC50 (DPPH radical scavenging activity) [1] [µg/mL] | FRAP [2] [mmol/g] | attenuation of glutamate-induced neurotoxicity [3]
1 | C[C@@H]1O[C@@H](O[C@@H]2[C@@H](O)[C@H](OCCc3ccc(O)c(O)c3)O[C@H](CO)[C@H]2OC(=O)/C=C/c2ccc(O)c(O)c2)[C@H](O)[C@H](O)[C@H]1O [Verbascoside, verbascoside] | 0.53 (≈ 0.849 µM) | 7.49 | –
2 | C[C@@H]1O[C@@H](OC[C@H]2O[C@@H](OCCc3ccc(O)c(O)c3)[C@H](O)[C@@H](O[C@@H]3O[C@@H](C)[C@H](O)[C@@H](O)[C@H]3O)[C@@H]2OC(=O)/C=C/c2ccc(O)c(O)c2)[C@H](O)[C@H](O)[C@H]1O [Poliumoside, poliumoside] | 0.042 (≈ 0.0545 µM) | 14.32 | significantly attenuated glutamate-induced neurotoxicity
3 | C[C@@H]1O[C@@H](OC[C@H]2O[C@@H](Oc3cc(O)c4c(=O)cc(-c5ccc(O)cc5)oc4c3)[C@H](O)[C@@H](O)[C@@H]2O)[C@H](O)[C@H](O)[C@H]1O [Isorhoifolin, isorhoifolin] | 1.37 (≈ 2.37 µM) | 7.67 | –

Further lines, with some results ahead:

Row | IC50 (DPPH radical scavenging activity) [1] [µg/mL] | SMILES | FRAP [2] [mmol/g] | attenuation of glutamate-induced neurotoxicity [3]
4 | 0.41 (≈ 0.952 µM) | Cc1c(C)c2c(c(C)c1O)CC[C@@](C)(CCC[C@H](C)CCC[C@H](C)CCCC(C)C)O2 [α- tocopherol, α-tocopherol, reference compound] | 1.99 | –
5 | 12 (≈ 38.2 µM) | COc1cc(O)c2c(=O)c(OC)c(-c3ccc(O)cc3)oc2c1 [Jaranol, jaranol] | 1.5 | –
